Measurements from different studies.
Target: Phosphatidylinositol 4-phosphate 3-kinase C2 domain-containing subunit beta (PIK3C2B, Homo sapiens, UniProt O00750)

SMILES	observed	technique	concentration	remaining binding
Nc1ncc2c(n1)-c1c([nH]c3ccc(C#CC4CC4)cc13)CCCC2	binding	competition with immobilised ligand	1 µM	89%
c1cnn2ncc(-c3ccnc(N4CCC45COC5)n3)c2c1	binding		1 µM	82%
CN(c1ccnc(CNc2nc(Nc3ccc4c(c3)CC(=O)N4)ncc2C(F)(F)F)n1)S(C)(=O)=O	cell-free assay	competition with immobilised ligand	1 µM	79%
C[C@H]1CCN(c2nccc(-c3cnn4ncccc34)n2)C1	binding		1 µM	91%
O=C(Nc1cnc(Oc2ccc(F)cc2)nc1)N1CCc2ncccc2[C@@H]1c1ccc(F)cc1	cell-free assay	competition with immobilised ligand	1 µM	95%
O=C(c1ccc(Nc2ncc(Cl)c(-c3ccc(Cl)s3)n2)cc1)N1CCC(N2CCCC2)CC1	binding	competition with immobilised ligand	1 µM	98%
FC(F)(F)Oc1cccc(-c2cnc3ccc(-c4ccncc4)nn23)c1	cell-free assay	competition with immobilised ligand	5 µM	54%
CCS(=O)(=O)c1cc2cc(C[C@@](O)(CC(C)(C)c3ccc(F)cc3C(N)=O)C(F)(F)F)[nH]c2cn1	cell-free assay	competition with immobilised ligand	1 µM	86%
CC(C)(C)c1ccc(-c2nc(CBr)nn2-c2cccc(O)c2)cc1	cell-free assay	competition with immobilised ligand	10 µM	60%
N[C@@H]1CCN(c2nccc(-c3cnn4ncccc34)n2)C1	binding		1 µM	100%
O=C(N[C@H]1CCCCC/C=C\C2C[C@@]2(C(=O)O)NC(=O)[C@@H]2C[C@@H](Oc3ccncc3)CN2C1=O)OC1CCCC1 (stereo partly drawn)	binding	competition with immobilised ligand	1 µM	84%
C[C@@H](c1ccc(-n2cnc3c(N)ncnc32)cc1)N1CCc2nn(C)c(Cc3ccccc3)c2C1=O	binding	competition with immobilised ligand	0.1 µM	87%
O=C(c1ccc(Nc2nccc(-c3cc4ccccc4s3)n2)cc1)N1CCC(N2CCCC2)CC1	binding	competition with immobilised ligand	1 µM	99%
O=C(Nc1c[nH]nc1C(=O)NC1CCNCC1)c1cc(F)cc(F)c1	binding	competition with immobilised ligand	1 µM	100%
Nc1cnc(N2CCc3cc(S(=O)(=O)Nc4c(F)cc(Cl)cc4F)cc(N4CCCC4=O)c32)nc1	cell-free assay	competition with immobilised ligand	1 µM	83%
Cc1nc(NC(=O)N2CCC[C@H]2C(N)=O)sc1-c1ccnc(C(C)(C)C(F)(F)F)c1	binding	competition with immobilised ligand	10 µM	4%
C[C@@H](c1cccc(C#N)c1)n1cc(Cl)cc(C(N)=O)c1=N	cell-free assay	competition with immobilised ligand	1 µM	96%
COc1ccnn2ncc(-c3ccnc(N(C)C)n3)c12	binding		1 µM	100%
O=C(NCCCN1CCOCC1)c1ccc(Nc2nccc(-c3cc4ccccc4s3)n2)cc1	binding	competition with immobilised ligand	1 µM	92%
COCCOc1nc(-c2ccc(Cl)nc2)nc2c1CN(C(=O)c1ncn3ccccc13)CC2	cell-free assay	competition with immobilised ligand	0.1 µM	100%
CN(CCCC(F)(F)F)c1nccc(-c2cnn3ncccc23)n1	binding		1 µM	100%
c1cncc(-c2cccc(Nc3nccc(NC4CCCCC4)n3)c2)c1	binding	competition with immobilised ligand	10 µM	81%
COc1cnc(Nc2cccc(S(N)(=O)=O)c2)nc1N1CCN(c2ccccc2)CC1	binding	competition with immobilised ligand	1 µM	100%
CC1CCCN1c1nccc(-c2cnn3ncccc23)n1 (stereo not drawn)	binding		1 µM	100%
